Results from ChEMBL document CHEMBL1765076, “17,20-Lyase inhibitors. Part 3: Design, synthesis, and structure-activity relationships of biphenylylmethylimidazole derivatives as novel 17,20-lyase inhibitors” (Bioorg Med Chem, 2011).

Key:
Cynomolgus monkey [1] = assay: Antiandrogenic activity in cynomolgus monkey assessed as serum DHEA level at 3 mg/kg, po after 2 hrs (reference value: 116 +/- 95%); type: functional, Macaca fascicularis
Cynomolgus monkey [2] = assay: Antiandrogenic activity in cynomolgus monkey assessed as serum testosterone level at 3 mg/kg, po after 5 hrs (reference value: 98 +/- 33%); type: functional, Macaca fascicularis
[3] = target: T1, Steroid 17-alpha-hydroxylase/17,20 lyase (Homo sapiens, UniProt P05093); assay: Inhibition of human 17,20 lyase activity
T1 sequence (P05093 whole entry): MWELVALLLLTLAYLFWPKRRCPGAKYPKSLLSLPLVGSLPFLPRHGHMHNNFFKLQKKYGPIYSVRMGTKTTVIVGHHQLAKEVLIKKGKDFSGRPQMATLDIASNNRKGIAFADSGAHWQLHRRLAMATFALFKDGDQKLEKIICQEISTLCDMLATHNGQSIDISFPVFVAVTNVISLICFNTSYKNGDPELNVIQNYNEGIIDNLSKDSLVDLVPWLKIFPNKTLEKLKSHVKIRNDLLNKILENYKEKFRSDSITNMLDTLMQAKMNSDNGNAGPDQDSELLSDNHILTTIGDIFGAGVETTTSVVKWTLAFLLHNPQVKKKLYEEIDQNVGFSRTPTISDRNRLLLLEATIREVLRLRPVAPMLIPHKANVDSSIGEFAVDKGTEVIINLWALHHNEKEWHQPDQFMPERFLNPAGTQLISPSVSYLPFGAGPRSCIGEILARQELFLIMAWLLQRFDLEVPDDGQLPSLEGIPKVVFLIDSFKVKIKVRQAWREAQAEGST

Cynomolgus monkey [4] = assay: Antiandrogenic activity in cynomolgus monkey assessed as serum DHEA level at 3 mg/kg, po after 5 hrs (reference value: 148 +/- 53%); type: functional, Macaca fascicularis
[5] = target: T2, Steroid 17-alpha-hydroxylase/17,20 lyase (Rattus norvegicus, UniProt P11715); assay: Inhibition of 17,20 lyase activity in Sprague-Dawley rat testicular microsomes; parameters: species or system Testis
T2 sequence (P11715 whole entry): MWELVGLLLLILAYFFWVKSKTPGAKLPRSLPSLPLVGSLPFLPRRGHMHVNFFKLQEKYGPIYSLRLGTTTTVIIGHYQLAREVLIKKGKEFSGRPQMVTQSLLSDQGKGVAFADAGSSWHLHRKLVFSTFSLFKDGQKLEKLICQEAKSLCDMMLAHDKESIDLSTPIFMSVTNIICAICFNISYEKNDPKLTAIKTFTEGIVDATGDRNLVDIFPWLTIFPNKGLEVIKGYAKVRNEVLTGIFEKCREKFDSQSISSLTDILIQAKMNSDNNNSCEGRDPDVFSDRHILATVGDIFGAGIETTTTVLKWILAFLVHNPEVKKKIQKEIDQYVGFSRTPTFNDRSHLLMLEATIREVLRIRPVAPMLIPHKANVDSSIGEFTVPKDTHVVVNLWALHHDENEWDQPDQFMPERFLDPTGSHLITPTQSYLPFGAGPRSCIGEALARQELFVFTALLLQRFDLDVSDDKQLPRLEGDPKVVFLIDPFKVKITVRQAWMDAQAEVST
How it was run: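 Testicular microsomes came from 13-week-old male SD rats, prepared by homogenisation and centrifugation. Reactions contained 75 mM phosphate (pH 7.4), 7 µg microsomal protein, 10 nM [1,2-3H]-17α-hydroxyprogesterone, 5 mM NADPH and 1–1000 nM compound (final concentrations; DMF stocks diluted in water). Incubation was 15 min at 37 °C, stopped with ethyl acetate. IC50 is the concentration halving product formation.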

Cynomolgus monkey [6] = assay: Antiandrogenic activity in cynomolgus monkey assessed as serum testosterone level at 3 mg/kg, po after 2 hrs (reference value: 110 +/- 29%); type: functional, Macaca fascicularis
Cytochrome P450 3A4 = Cytochrome P450 3A4 (Homo sapiens, UniProt P08684); assay: Inhibition of human CYP3A4 after 30 mins; type: ADME
Sequence of Cytochrome P450 3A4 (P08684 whole entry): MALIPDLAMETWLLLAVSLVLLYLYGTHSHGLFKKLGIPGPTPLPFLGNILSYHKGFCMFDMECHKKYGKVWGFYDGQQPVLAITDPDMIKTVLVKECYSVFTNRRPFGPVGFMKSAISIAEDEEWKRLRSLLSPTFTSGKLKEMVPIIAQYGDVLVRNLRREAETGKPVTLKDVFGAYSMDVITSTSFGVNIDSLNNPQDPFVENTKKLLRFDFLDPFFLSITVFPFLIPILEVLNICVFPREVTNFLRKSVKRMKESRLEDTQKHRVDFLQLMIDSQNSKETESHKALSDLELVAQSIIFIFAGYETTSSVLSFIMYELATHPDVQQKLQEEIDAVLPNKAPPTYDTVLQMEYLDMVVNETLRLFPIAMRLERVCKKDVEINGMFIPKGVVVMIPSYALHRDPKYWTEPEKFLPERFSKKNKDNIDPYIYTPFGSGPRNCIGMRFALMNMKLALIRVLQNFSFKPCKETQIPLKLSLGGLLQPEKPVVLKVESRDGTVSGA

Homo sapiens = species on record: Homo sapiens; assay: Ratio of IC50 for human CYP3A4 to IC50 for human 17,20-lyase

Row | Compound | IC50 (Cytochrome P450 3A4) [nM] | Ratio IC50 (Homo sapiens) | Activity (Cynomolgus monkey [1]) [%] | Activity (Cynomolgus monkey [2]) [%] | IC50 [3] [nM] | Activity (Cynomolgus monkey [4]) [%] | IC50 [5] [nM] | Activity (Cynomolgus monkey [6]) [%]
1 | CC(=O)Nc1cccc(-c2ccc([C@](O)(c3c[nH]cn3)C(C)C)cc2)c1 | – | – | 23 | 23 | 26 | 13 | 14 | 52
2 | CC(=O)Nc1cccc(-c2ccc([C@@](O)(c3c[nH]cn3)C(C)C)cc2)c1 | – | – | – | – | 340 | – | 770 | –
3 | CC(=O)Nc1cccc(-c2ccc([C@](O)(c3cnc[nH]3)C(C)C)cc2)n1 | > 10000 | – | – | – | 26 | – | 33 | –
4 | CC(=O)Nc1cccc(-c2ccc([C@@](O)(c3cnc[nH]3)C(C)C)cc2)n1 | > 10000 | – | – | – | 92 | – | > 1000 | –
5 | CC(C)C(O)(c1cccc(-c2ccc(F)cc2)c1)c1c[nH]cn1 (racemic) | 2100 | 111 | – | – | 19 | – | – | –
6 | CC(C)C(O)(c1cccc(-c2ccc(Cl)cc2)c1)c1c[nH]cn1 (racemic) | 2400 | 49 | – | – | 49 | – | 19 | –
7 | CC(C)C(O)(c1ccc(-c2ccccc2)cc1)c1c[nH]cn1 (racemic) | 3700 | 112 | – | – | 33 | – | 33 | –
8 | CC(C)C(O)(c1ccc(-c2ccc(F)cc2)cc1)c1c[nH]cn1 (racemic) | 5300 | 196 | – | – | 27 | – | – | –
9 | CC(C)C(O)(c1ccc(-c2ccc(Cl)cc2)cc1)c1c[nH]cn1 (racemic) | 7600 | 271 | – | – | 28 | – | 29 | –
10 | CC(=O)Nc1cccc(-c2ccc(C(O)(c3c[nH]cn3)C(C)C)cc2)c1 (racemic) | – | – | – | – | 24 | – | 17 | –
11 | CC(=O)Nc1ccc(-c2ccc(C(O)(c3c[nH]cn3)C(C)C)cc2)cc1 (racemic) | 1000 | – | – | – | 120 | – | 24 | –
12 | CNC(=O)c1cccc(-c2ccc(C(O)(c3c[nH]cn3)C(C)C)cc2)c1 (racemic) | 8100 | – | – | – | 44 | – | 49 | –
13 | CNS(=O)(=O)c1cccc(-c2ccc(C(O)(c3cnc[nH]3)C(C)C)cc2)c1 (racemic) | 3300 | – | – | – | 160 | – | 71 | –
14 | CNC(=O)Nc1cccc(-c2ccc(C(O)(c3c[nH]cn3)C(C)C)cc2)c1 (racemic) | 5500 | – | – | – | 21 | – | 24 | –
15 | CC(=O)Nc1cccc(-c2ccc(C(O)(c3c[nH]cn3)C(C)C)cc2)n1 (racemic) | > 10000 | – | – | – | 36 | – | 53 | –

Now from value to compound, other results behind:

Row | IC50 (Cytochrome P450 3A4) [nM] | Ratio IC50 (Homo sapiens) | Compound | Activity (Cynomolgus monkey [1]) [%] | Activity (Cynomolgus monkey [2]) [%] | IC50 [3] [nM] | Activity (Cynomolgus monkey [4]) [%] | IC50 [5] [nM] | Activity (Cynomolgus monkey [6]) [%]
16 | > 10000 | > 300 | CC[C@](O)(c1ccc(-c2cccc(NC(C)=O)c2)cc1)c1c[nH]cn1 | – | – | 22 | – | 19 | –
17 | > 10000 | – | CC[C@@](O)(c1ccc(-c2cccc(NC(C)=O)c2)cc1)c1c[nH]cn1 | – | – | 240 | – | 450 | –
18 | – | > 300 | CC(=O)Nc1cccc(-c2ccc([C@](O)(c3c[nH]cn3)C(C)C)cc2)n1 | – | – | – | – | – | –
19 | 2000 | 15 | COc1ccc(-c2cccc(C(O)(c3c[nH]cn3)C(C)C)c2)cc1 (racemic) | – | – | 130 | – | – | –
20 | 4900 | 91 | COc1ccc(-c2ccc(C(O)(c3c[nH]cn3)C(C)C)cc2)cc1 (racemic) | – | – | 54 | – | 120 | –
21 | 5200 | – | CC(C)C(O)(c1ccc(-c2ccccn2)cc1)c1c[nH]cn1 (racemic) | – | – | 150 | – | 210 | –
22 | > 10000 | – | CC(=O)Nc1cccc(-c2ccc(C(C)(O)c3c[nH]cn3)cc2)c1 (racemic) | – | – | 38 | – | 62 | –
23 | > 10000 | – | CCC(O)(c1ccc(-c2cccc(NC(C)=O)c2)cc1)c1c[nH]cn1 (racemic) | – | – | 40 | – | 25 | –
24 | 5500 | – | CC(=O)Nc1cccc(-c2ccc(C(O)(c3c[nH]cn3)C3CC3)cc2)c1 (racemic) | – | – | 45 | – | 81 | –
25 | > 10000 | – | CC(=O)Nc1cccc(-c2ccc(C(O)c3cnc[nH]3)cc2)c1 (racemic) | – | – | 77 | – | 320 | –
26 | < 1000 | – | COc1ccc2cc(C(O)(c3c[nH]cn3)C(C)C)ccc2c1 (racemic) | – | – | – | – | – | –
